Screening data: PubChem BioAssay, Johns Hopkins Ion Channel Center
Sampled rows, rich in hits. Any-hit rate of the full collection: about 3.1%.
KCNK3 inh – human KCNK3 channel inhibition, primary screen | O14649 | AID 602410 | B-score at 10 µM | CHO-KCNK3 thallium flux, FluxOR fluorescence; active compounds read low | 0.84% of 340,000 active;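 active means B-score under library mean minus 4 SD, starting fluorescence ratio at most library mean plus 5 SD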;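 further: more negative B-score means stronger inhibition of thallium flux through KCNK3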
KCNK9 inh – blocks the human KCNK9 two-pore domain potassium channel. Q9NPC2. HEK293 KCNK9, FluxOR thallium flux fluorescence; active compounds read low. B-score at 10 µM. 1.2% of 310,000 active. AID 488922;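 active means ratio B-score over 3 SD below the library mean, with starting fluorescence within 5 SD of its mean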;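 further: negative B-score means less thallium flux so channel inhibition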
Target sequence (Q9NPC2 whole entry, looked up, the tested form may be a part): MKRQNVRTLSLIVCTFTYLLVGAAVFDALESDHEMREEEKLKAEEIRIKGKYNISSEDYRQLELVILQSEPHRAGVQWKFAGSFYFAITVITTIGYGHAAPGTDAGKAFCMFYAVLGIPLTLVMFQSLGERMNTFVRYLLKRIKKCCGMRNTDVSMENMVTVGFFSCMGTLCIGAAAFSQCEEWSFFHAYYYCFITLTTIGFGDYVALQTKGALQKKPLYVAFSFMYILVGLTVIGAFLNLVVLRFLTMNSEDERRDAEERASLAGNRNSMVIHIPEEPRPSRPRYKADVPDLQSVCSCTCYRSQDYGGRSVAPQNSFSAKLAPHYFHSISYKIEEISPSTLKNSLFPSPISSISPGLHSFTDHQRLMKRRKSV
hERG rescue – hERG (human) protection from proarrhythmic block | 0.51% of 310,000 active | Q12809 | activation (rescue from dofetilide block), less the hit threshold, % at 10 µM | AID 1511 | CHO-hERG, FluxOR thallium flux, dofetilide IC70 present;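 active means activation above the mean of controls blocked by dofetilide plus 5 SD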;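 further: thallium influx through hERG after potassium depolarization seen as dye fluorescence rise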
KCNQ1 inh – inhibitors of human KCNQ1 potassium channel | P51787 | CHO-K1 KCNQ1, FluxOR thallium flux fluorescence; active compounds read high | B-score at 10 µM | 1.3% of 310,000 active;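 active means compounds whose thallium flux B-score, printed positive for inhibition, exceeds three library SD while starting fluorescence stays within three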;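 further: channel opened by potassium depolarization with thallium stimulus after 20 min compound exposure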
KCNQ1 act – human KCNQ1 channel potentiation or activation | P51787 | 0.35% of 310,000 active | AID 2648 | CHO-K1 KCNQ1, thallium flux FluxOR fluorescence; active compounds read high | B-score at 10 µM;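 active means fluorescence ratio B-score, a plate-corrected score, at least three library SD, with initial intensity B-score within 5 SD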
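Assay system: stable KCNQ1 CHO-K1 line; medium: assay buffer, equal DMSO in all wells; timing: 90 min dye loading and 20 min compound exposure, both at room temperature; technique: kinetic FluxOR thallium fluorescence, 10-s 1-Hz baseline, 110-s post-stimulus read; read-out basis: B score of baseline-normalized fluorescence ratio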
KCNK9 block conf – human KCNK9 inhibitor confirmation. shares compounds with KCNK9 inh. HEK293 KCNK9 cells, FluxOR thallium flux fluorescence. inhibition, % at 10 µM. 43% of 4,900 active. AID 492992;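 active means thallium signal inhibited by more than 5 SD of the compound-free buffer control wells, on both duplicate plates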;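 further: 0% = assay buffer control wells without compound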
Kir21 sel – tests whether KCNK9 modulators also affect mouse Kir2.1. shares compounds with KCNK9 inh. Kir2.1 cells, FluxOR thallium flux fluorescence. inhibition, % at 10 µM. 4% of 4,900 active;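 active means thallium signal drop more than 5 SD beyond the mean of the no-compound control wells, seen in both duplicate plates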;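 further: signal is fluorescence rise after thallium addition divided by baseline fluorescence; plate controls were assay buffer only for no effect and full block by chlorpromazine control for full effect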
HEK293 Tl ctr – second counter-screen for KCNK9 modulators: effect in non-induced cells; shares compounds with KCNK9 inh; non-induced KCNK9-HEK293, FluxOR thallium flux; inhibition, % at 10 µM; 40% of 4,900 active;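 active means thallium signal drop beyond 5 SD of the untreated control mean, on both duplicate plates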;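 further: plate controls were buffer only IC0 wells for no effect and SID17386958 at its maximal inhibitory level for full effect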
Starred values were filed as active, the others as inactive.

Screening N#CCC(=O)Nc1ccc(C(=O)OCC(=O)NC(=O)NCc2ccco2)cc1 returned KCNK3 inh inactive.
Screening Fc1ccccc1C1c2cccn2CCN1C(=S)Nc1cccc(Br)c1 (stereo not given) returned KCNK3 inh inactive, KCNK9 inh -11*, hERG rescue -8, KCNQ1 inh inactive, KCNQ1 act inactive, KCNK9 block conf 36%*, Kir21 sel inactive and HEK293 Tl ctr 48%*.
Screening CC(C)(C)c1cc(-c2csc(Nc3ccccc3)[n+]2Cc2ccc(C(=O)O)cc2)cc(C(C)(C)C)c1O returned KCNK3 inh inactive, KCNK9 inh inactive, hERG rescue -10, KCNQ1 inh inactive, KCNQ1 act 15*, KCNK9 block conf inactive, Kir21 sel inactive and HEK293 Tl ctr inactive.
CCCN(CCC)C(=O)CC(c1ccccc1)c1cc(Br)ccc1O (stereo not given) was read as KCNK3 inh inactive, KCNK9 inh -13*, hERG rescue -12, KCNQ1 inh inactive, KCNQ1 act inactive, KCNK9 block conf 36%*, Kir21 sel inactive and HEK293 Tl ctr 40%*.
For Oc1ccc2ccccc2c1CN1CCN(C/C=C/c2ccccc2)CC1 the results were KCNK3 inh inactive, KCNK9 inh inactive, hERG rescue -9, KCNQ1 inh inactive, KCNQ1 act inactive, KCNK9 block conf inactive, Kir21 sel inactive and HEK293 Tl ctr inactive.
Cc1cc(C(=O)CSc2ccc(F)cc2)cc(C)c1OC(=S)N(C)C was read as KCNK3 inh inactive, KCNK9 inh inactive, hERG rescue -9, KCNQ1 inh inactive, KCNQ1 act inactive, KCNK9 block conf inactive, Kir21 sel inactive and HEK293 Tl ctr 32%*.
`CCCCC(=O)Nc1cccc(-c2nc3ncccc3o2)c1` gave KCNK3 inh inactive, KCNK9 inh -11*, hERG rescue -23, KCNQ1 inh inactive, KCNQ1 act inactive, KCNK9 block conf 34%*, Kir21 sel inactive and HEK293 Tl ctr inactive.
For S=C(Nc1ccccc1)N1CCn2cccc2C1c1cccnc1 (stereo not given) the results were KCNK3 inh inactive, KCNK9 inh inactive, hERG rescue -11, KCNQ1 inh inactive and KCNQ1 act inactive.
For CC1=NN(c2ccccc2)C(=O)/C1=C\c1c(C)[nH]n(-c2ccccc2)c1=O the results were KCNK3 inh inactive, KCNK9 inh inactive, hERG rescue -10, KCNQ1 inh inactive and KCNQ1 act inactive.
`COc1ccc(Nc2nc(-c3cccs3)cs2)c(OC)c1` gave KCNK3 inh inactive, KCNK9 inh inactive, hERG rescue -14, KCNQ1 inh inactive and KCNQ1 act inactive.
Screening COc1cccc(/C(C)=N/N=C(\C)c2cccc(OC)c2)c1 returned KCNK3 inh inactive, KCNK9 inh -14*, hERG rescue -6, KCNQ1 inh inactive, KCNQ1 act inactive, KCNK9 block conf 60%*, Kir21 sel inactive and HEK293 Tl ctr inactive.
`COc1ccc(NC(=O)CCSc2ccc(C)cc2)cc1S(=O)(=O)Nc1ccccc1Cl` gave KCNK3 inh inactive, KCNK9 inh inactive, hERG rescue -6, KCNQ1 inh inactive, KCNQ1 act inactive, KCNK9 block conf inactive, Kir21 sel inactive and HEK293 Tl ctr inactive.
For CCOc1ccc(-c2cc3nc(C4CCN(C(=O)OC(C)(C)C)CC4)c(C(=O)O)cn3n2)cc1 the results were KCNK3 inh inactive, KCNK9 inh inactive, hERG rescue -19, KCNQ1 inh inactive, KCNQ1 act inactive, KCNK9 block conf inactive, Kir21 sel inactive and HEK293 Tl ctr 34%*.
For N#Cc1ccc(-c2cccnc2)nc1SCc1ccc(Cl)cc1Cl the results were KCNK3 inh inactive, KCNK9 inh -13*, hERG rescue -4, KCNQ1 inh inactive, KCNQ1 act inactive, KCNK9 block conf 46%*, Kir21 sel inactive and HEK293 Tl ctr 38%*.
For CN(C)CCCn1c(=S)[nH]c2sc3c(c2c1=O)CCCC3 the results were KCNK3 inh inactive, KCNK9 inh inactive, hERG rescue -12, KCNQ1 inh inactive and KCNQ1 act inactive.
